{
  "source": "paper PMC6044926",
  "about": "(ACS Omega, 2017)",
  "molecules": {"B1": {"name": "TPMT*6: naturally occurring TPMT variant, Y180F, purified recombinant protein (protein, UniProt P51580 1-245, looked up, variant Y180F)", "Thiopurine S-methyltransferase": "MDGTRTSLDIEEYSDTEVQKNQVLTLEEWQDKWVNGKTAFHQEQGHQLLKKHLDTFLKGKSGLRVFFPLCGKAVEMKWFADRGHSVVGVEISELGIQEFFTEQNLSYSEEPITEIPGTKVFKSSSGNISLYCCSIFDLPRTNIGKFDMIWDRGALVAINPGDRKCYADTMFSLLGKKFQFLLCVLSYDPTKHPGPPFYVPHAEIERLFGKICNIRCLEKVDAFEERHKSWGIDCLFEKLYLLTEK"}, "B2": {"name": "TPMT*8: naturally occurring TPMT variant, R215H, purified recombinant protein (protein, UniProt P51580 1-245, looked up, variant R215H)", "Thiopurine S-methyltransferase": "B1 Thiopurine S-methyltransferase with F180Y, R215H"}, "B3": {"name": "TPMTwt: recombinant wild-type human thiopurine S-methyltransferase (residues 1–245) (protein, UniProt P51580 1-245, looked up)", "Thiopurine S-methyltransferase": "B1 Thiopurine S-methyltransferase with F180Y"}},
  "key": {"TPMT*8 (R215H) [1]": {"target": "T1, TPMT*8 (R215H) (Homo sapiens, UniProt P51580, R215H)", "T1 sequence (P51580 1-245 R215H)": "B1 Thiopurine S-methyltransferase with F180Y, R215H", "test": "ITC binding of SAM and ANS to TPMT*8", "summary_of_the_method": "(§1)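 Isothermal titration calorimetry at 25 °C (reference power 7 μcal s−1) of ~50 μM His-tag-cleaved recombinant human TPMT (residues 1–245; E. coli BL21-CodonPlus(DE3)-RIL; Ni-NTA and gel filtration). Thirteen injections per run, at least three runs per variant–ligand pair, fitted to a binding model.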"}, "TPMT*6 (Y180F) [2]": {"target": "T2, TPMT*6 (Y180F) (Homo sapiens, UniProt P51580, Y180F)", "T2 sequence (P51580 1-245 Y180F)": "B1 Thiopurine S-methyltransferase", "test": "ITC binding of SAM and ANS to TPMT*6", "summary_of_the_method": "as §1"}, "TPMTwt [3]": {"target": "T3, TPMTwt (Homo sapiens, UniProt P51580)", "T3 sequence (P51580 1-245)": "B1 Thiopurine S-methyltransferase with F180Y", "test": "ITC binding of SAM and ANS to TPMTwt", "conditions": "dissociation constant, 25 °C", "summary_of_the_method": "as §1"}, "TPMT*8 (R215H) [4]": {"target": "T1, TPMT*8 (R215H)", "test": "Thermal denaturation by CD at 222 nm in the presence of ligand, TPMT*8", "assay_type": "binding", "summary_of_the_method": "(§2)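 Far-UV CD thermal unfolding at 222 nm, 18 to 80 °C in 2° steps, 10 scans over 60 s per step. Sample was 3 μM purified recombinant TPMT in 20 mM potassium phosphate pH 7.3, 75 mM NaCl, 2% glycerol, 0.5 mM TCEP, 4 mm cuvette. Run without ligand, with 30 μM SAM, or with 60 μM ANS. Tm fitted from three independent measurements.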"}, "TPMT*8 (R215H) [5]": {"target": "T1, TPMT*8 (R215H)", "test": "Thermal denaturation monitored as ANS fluorescence emission at 475 nm, TPMT*8", "assay_type": "binding", "conditions": "ANS emission at 475 nm, ANS in 20-fold molar excess (60 μM)", "summary_of_the_method": "(§3)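 Scanned 18 to 80 °C in 2° steps. Excitation 360 nm, emission 400–600 nm. Tm taken from the relative change in maximum intensity at 475 nm, three independent measurements.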"}, "TPMT*6 (Y180F) [6]": {"target": "T2, TPMT*6 (Y180F)", "test": "Thermal denaturation monitored as ANS fluorescence emission at 475 nm, TPMT*6", "assay_type": "binding", "conditions": "ANS emission at 475 nm, ANS in 20-fold molar excess (60 μM)", "summary_of_the_method": "as §3"}, "TPMT*6 (Y180F) [7]": {"target": "T2, TPMT*6 (Y180F)", "test": "Thermal denaturation by CD at 222 nm in the presence of ligand, TPMT*6", "assay_type": "binding", "summary_of_the_method": "as §2"}, "TPMT": {"target": "T4, TPMT (Homo sapiens, UniProt P51580)", "T4 sequence (P51580 1-245)": "B1 Thiopurine S-methyltransferase with F180Y", "test": "ANS and SAM binding to TPMT, all investigated variants", "conditions": "dissociation constant, ANS, ITC (fluorescence and ITC)", "summary_of_the_method": "as §1"}, "TPMTwt [8]": {"target": "T3, TPMTwt", "test": "Thermal denaturation monitored as ANS fluorescence emission at 475 nm, TPMTwt", "assay_type": "binding", "conditions": "ANS emission at 475 nm, ANS in 20-fold molar excess (60 μM)", "summary_of_the_method": "as §3"}, "TPMTwt [9]": {"target": "T3, TPMTwt", "test": "Thermal denaturation by CD at 222 nm in the presence of ligand, TPMTwt", "assay_type": "binding", "summary_of_the_method": "as §2"}, "[10]": {"test": "TPMT enzyme activity on purified recombinant protein, 6-MP as substrate", "assay_type": "biochemical, human", "conditions": "6-MP as thiopurine substrate", "summary_of_the_method": "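Activity of purified recombinant TPMT measured as rate of 6-methyl-mercaptopurine formation from 6-MP, with 14C-labelled S-adenosyl-L-methionine as methyl donor, following an earlier published protocol.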"}, "[11]": {"test": "Thermal denaturation of the TPMT variants by CD at 222 nm, no ligand", "assay_type": "physicochemical, human", "conditions": "3 μM protein, pH 7.3", "summary_of_the_method": "as §2"}, "[12]": {"conditions": "cited from earlier work"}, "[13]": {"conditions": "CD at 222 nm, ANS in 20-fold molar excess (60 μM), 3 μM protein"}, "[14]": {"conditions": "SAM in 10-fold molar excess (30 μM), 3 μM protein"}},
  "note": "Positions count from the first letter of the chain named. In names and notes the source's numbering stands. Several values for one entry are separate records, joined by “and”; a condition that tells them apart may be missing. Equal entries are not always repeated. Entries after “also recorded” stand apart in the source; their conditions may differ.",
  "data": [
    {"molecule": "O=S(=O)(O)c1cccc2cccc(Nc3ccccc3)c12", "note": "[ANS, 8-anilinonaphthalene-1-sulfonic acid]", "values": [
      {"measurement": "Kd", "setting": "TPMT*8 (R215H) [1]", "result": "202 ± 11", "unit": "nM"},
      {"measurement": "Kd", "setting": "TPMT*6 (Y180F) [2]", "result": "187 ± 32", "unit": "nM"},
      {"measurement": "Kd", "setting": "TPMTwt [3]; ANS", "result": "219 ± 58", "unit": "nM"},
      {"measurement": "thermal melting temperature, +ANS", "setting": "TPMT*8 (R215H) [4]; [13]", "result": "51.5 °C and 51.5 ± 0.4 °C"},
      {"measurement": "increase of Tm on addition of ANS", "setting": "TPMT*8 (R215H) [4]; CD at 222 nm, versus no ligand", "result": 5.0, "unit": "°C"},
      {"measurement": "thermal melting temperature, fluorescence, +ANS", "setting": "TPMT*8 (R215H) [5]", "result": "54.1 °C and 54.1 ± 0.3 °C"},
      {"measurement": "thermal melting temperature, fluorescence, +ANS", "setting": "TPMT*6 (Y180F) [6]", "result": "49.6 °C and 49.6 ± 0.4 °C"},
      {"measurement": "thermal melting temperature, +ANS", "setting": "TPMT*6 (Y180F) [7]; [13]", "result": "48.6 °C and 48.6 ± 0.7 °C"},
      {"measurement": "increase of Tm on addition of ANS", "setting": "TPMT*6 (Y180F) [7]; CD at 222 nm, versus no ligand", "result": 7.2, "unit": "°C"},
      {"measurement": "Kd", "setting": "TPMT", "result": "~200 nM and 200 nM"},
      {"measurement": "thermal melting temperature, fluorescence, +ANS", "setting": "TPMTwt [8]", "result": "54.1 °C and 54.1 ± 0.5 °C"},
      {"measurement": "thermal melting temperature, +ANS", "setting": "TPMTwt [9]; [13]", "result": "53.8 °C and 53.8 ± 0.5 °C"},
      {"measurement": "increase of Tm on addition of ANS", "setting": "TPMTwt [9]; CD at 222 nm, versus no ligand", "result": 7.4, "unit": "°C"}
    ]},
    {"molecule": "C[S+](CC[C@H](N)C(=O)[O-])C[C@H]1O[C@@H](n2cnc3c(N)ncnc32)[C@H](O)[C@@H]1O", "note": "(stereo partly shown) [SAM, S-adenosylmethionine]", "values": [
      {"measurement": "Kd", "setting": "TPMT*8 (R215H) [1]", "result": "1500 ± 100", "unit": "nM"},
      {"measurement": "Kd", "setting": "TPMT*6 (Y180F) [2]", "result": "1800 ± 500", "unit": "nM"},
      {"measurement": "Kd", "setting": "TPMTwt [3]; SAM", "result": "2200 ± 700", "unit": "nM"},
      {"measurement": "thermal melting temperature, circular dichroism, +SAM", "setting": "TPMT*8 (R215H) [4]; [14]", "result": "47.3 ± 0.3", "unit": "°C"},
      {"measurement": "thermal melting temperature, circular dichroism, +SAM", "setting": "TPMT*6 (Y180F) [7]; [14]", "result": "40.5 ± 0.5", "unit": "°C"},
      {"measurement": "thermal melting temperature, circular dichroism, +SAM", "setting": "TPMTwt [9]; [14]", "result": "46.8 ± 0.5", "unit": "°C"}
    ]},
    {"molecule": "B1", "values": [
      {"measurement": "in vitro enzyme functionality", "setting": "[10]", "result": "fully functional; also recorded: normal functionality"},
      {"measurement": "thermal melting temperature, circular dichroism, no ligand", "setting": "[11]", "result": "41.4 ± 1.1", "unit": "°C"}
    ]},
    {"molecule": "B2", "values": [
      {"measurement": "reported in vivo enzyme activity class", "setting": "[12]", "result": "intermediate"},
      {"measurement": "in vitro enzyme functionality", "setting": "[10]", "result": "fully functional; also recorded: normal functionality"},
      {"measurement": "thermal melting temperature, circular dichroism, no ligand", "setting": "[11]", "result": "46.5 ± 0.4", "unit": "°C"}
    ]},
    {"molecule": "B3", "values": [
      {"measurement": "thermal melting temperature, circular dichroism, no ligand", "setting": "[11]", "result": "46.4 ± 0.6", "unit": "°C"}
    ]}
  ]
}
